# Results published in ChEMBL document CHEMBL1123554, “Acetylenic nucleosides. 4. 1-beta-D-arabinofuranosyl-5-ethynylcytosine. Improved synthesis and evaluation of biochemical and antiviral properties” (1987).
# How the values were obtained:
# Human alphaherpesvirus 1 [1] = experiment: Antiviral activity against HSV-1 kinase mutant resistant to B3(BVdU) was determined at a conc of 50 uM; assay type: functional
# Method in brief: (§1)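 HSV-infected HeLa BU cells seeded in 25-cm² flasks. The next day, virus was added at a multiplicity of 3–5 PFU/cell and allowed 1 h to adsorb. Virus was then removed and growth medium with or without drug was added. Cells were held at 37 °C for 24 h, then frozen at –70 °C until titration. Yield is expressed as PFU, % of untreated control.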
# Human alphaherpesvirus 1 [2] = experiment: Antiviral activity against HSV-1 kinase mutant resistant to Tr7(ACV) was determined at a conc of 50 uM; assay type: functional; method in brief: as §1
# Human alphaherpesvirus 1 [3] = experiment: Antiviral activity against HSV-1 kinase mutant resistant to SCS(parental) was determined at a conc of 100 uM; assay type: functional; method in brief: as §1
# Human alphaherpesvirus 2 = experiment: Antiviral activity against HSV-2 (333)was determined at a conc of 50 uM; assay type: functional; method in brief: as §1
# Human alphaherpesvirus 1 [4] = experiment: Antiviral activity against HSV-1 kinase mutant resistant to SCS(parental) was determined at a conc of 50 uM; assay type: functional; method in brief: as §1
# Human alphaherpesvirus 1 [5] = experiment: Antiviral activity against DNA polymerase mutant resistant to PFA 1a (PFA) was determined at a conc of 100 uM; assay type: functional; method in brief: as §1
# Human alphaherpesvirus 1 [6] = experiment: Antiviral activity against DNA polymerase mutant resistant to KOS(parental) was determined at a conc of 50 uM; assay type: functional; method in brief: as §1
# Human alphaherpesvirus 1 [7] = experiment: Antiviral activity against DNA polymerase mutant resistant to PFA 5a(PFA) was determined at a conc of 50 uM; assay type: functional; method in brief: as §1
# Human alphaherpesvirus 1 [8] = experiment: Antiviral activity against DNA polymerase mutant resistant to KOS(parental) was determined at a conc of 100 uM; assay type: functional; method in brief: as §1
# [9] = system: Thymidine kinase (Human herpesvirus 2); experiment: Phosphorylating activity of viral HSV -2 (333) induced thymidine kinase relative to dThdK was determined; settings: Human alphaherpesvirus 2
# Human alphaherpesvirus 1 [10] = experiment: Antiviral activity against HSV-1 kinase mutant resistant to B3(BVdU) was determined at a conc of 100 uM; assay type: functional; method in brief: as §1
# Human alphaherpesvirus 1 [11] = experiment: Antiviral activity against HSV-1 kinase mutant resistant to Tr7(ACV) was determined at a conc of 100 uM; assay type: functional; method in brief: as §1
# Human alphaherpesvirus 1 [12] = experiment: Antiviral activity against DNA polymerase mutant resistant to PFA 5a(PFA) was determined at a conc of 100 uM; assay type: functional; method in brief: as §1
# [13] = molecular target: Cytidine deaminase (Homo sapiens) (UniProt P32320); experiment: Relative velocity was determined against deaminase purified from human acute myeloblastic leukemia cells
# Human alphaherpesvirus 1 [14] = experiment: Antiviral activity against DNA polymerase mutant resistant to PFA 3b(PFA) was determined at a conc of 100 uM; assay type: functional; method in brief: as §1
# Human alphaherpesvirus 1 [15] = experiment: Antiviral activity against HSV-1 kinase mutant resistant to S1(ACV) was determined at a conc of 100 uM; assay type: functional; method in brief: as §1
# Human alphaherpesvirus 1 [16] = experiment: Antiviral activity against DNA polymerase mutant resistant to PFA 3b(PFA) was determined at a conc of 50 uM; assay type: functional; method in brief: as §1
# Human alphaherpesvirus 1 [17] = experiment: Antiviral activity against DNA polymerase mutant resistant to PFA 1a (PFA) was determined at a conc of 50 uM; assay type: functional; method in brief: as §1
# Human alphaherpesvirus 1 [18] = experiment: Antiviral activity against HSV-1 kinase mutant resistant to S1(ACV) was determined at a conc of 50 uM; assay type: functional; method in brief: as §1
# Human alphaherpesvirus 1 [19] = experiment: Antiviral activity against HSV-1 kinase mutant resistant to Tr7(ACV) was determined at a conc of 30 uM; assay type: functional; method in brief: as §1
# Human alphaherpesvirus 1 [20] = experiment: Antiviral activity against HSV-1 kinase mutant resistant to SCS(parental) was determined at a conc of 30 uM; assay type: functional; method in brief: as §1
# Human alphaherpesvirus 1 [21] = experiment: Antiviral activity against HSV-1 kinase mutant resistant to B3(BVdU) was determined at a conc of 30 uM; assay type: functional; method in brief: as §1
# [22] = molecular target: Cytidine deaminase (Homo sapiens) (UniProt P32320); experiment: relative velocity was determined against deaminase purified from human acute myeloblastic leukemia cells
# Cytidine deaminase (Homo sapiens), sequence (P32320 whole entry, looked up): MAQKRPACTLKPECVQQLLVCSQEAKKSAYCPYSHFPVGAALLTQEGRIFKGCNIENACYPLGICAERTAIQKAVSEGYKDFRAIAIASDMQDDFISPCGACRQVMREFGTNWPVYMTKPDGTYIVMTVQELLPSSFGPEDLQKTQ
SMILES,Control (Human alphaherpesvirus 1 [1]) [%],Control (Human alphaherpesvirus 1 [2]) [%],Control (Human alphaherpesvirus 1 [4]) [%],Control (Human alphaherpesvirus 1 [6]) [%],Control (Human alphaherpesvirus 1 [7]) [%],Control (Human alphaherpesvirus 1 [16]) [%],Control (Human alphaherpesvirus 1 [17]) [%],Control (Human alphaherpesvirus 1 [18]) [%],also measured
C#Cc1cn(C2O[C@H](CO)[C@@H](O)[C@@H]2O)c(=O)nc1N (stereo not given in full),0.04,4.7,0.38,0.06,0,0.36,0.54,70,Control (Human alphaherpesvirus 1 [3]): 0.12%; Control (Human alphaherpesvirus 2): 0.28%; Control (Human alphaherpesvirus 1 [5]): 0.04%; Control (Human alphaherpesvirus 1 [8]): 0.06%; Relative velocity [9]: 30%; Control (Human alphaherpesvirus 1 [10]): 0.06%; Control (Human alphaherpesvirus 1 [11]): 0.12%; Control (Human alphaherpesvirus 1 [12]): 0.1%; Relative velocity [13]: 0.02; Control (Human alphaherpesvirus 1 [14]): 0.04%; Control (Human alphaherpesvirus 1 [15]): 59%
O=c1[nH]c(=O)n([C@H]2C[C@H](O)[C@@H](CO)O2)cc1/C=C/Br [BRIVUDINE],,,,,,,,,Control (Human alphaherpesvirus 1 [19]): 0.8%; Control (Human alphaherpesvirus 1 [20]): 0.4%; Control (Human alphaherpesvirus 1 [21]): 52%
Nc1nc2c(ncn2COCCO)c(=O)[nH]1 [ACYCLOVIR],0.3,10,0.2,3,21,63,37,18,
O=C(O)P(=O)(O)O [FOSCARNET],,,,2.9,63,24,37,,
Nc1ccn([C@H]2C[C@H](O)[C@@H](CO)O2)c(=O)n1,,,,,,,,,Relative velocity [22]: 1
